Active and inactive are the calls of the source. The rule behind the calls is not given here.

The target in data set [1] is T1, Histone-lysine N-methyltransferase EHMT2 (Homo sapiens) (UniProt Q96KQ7).
T1 sequence (whole entry): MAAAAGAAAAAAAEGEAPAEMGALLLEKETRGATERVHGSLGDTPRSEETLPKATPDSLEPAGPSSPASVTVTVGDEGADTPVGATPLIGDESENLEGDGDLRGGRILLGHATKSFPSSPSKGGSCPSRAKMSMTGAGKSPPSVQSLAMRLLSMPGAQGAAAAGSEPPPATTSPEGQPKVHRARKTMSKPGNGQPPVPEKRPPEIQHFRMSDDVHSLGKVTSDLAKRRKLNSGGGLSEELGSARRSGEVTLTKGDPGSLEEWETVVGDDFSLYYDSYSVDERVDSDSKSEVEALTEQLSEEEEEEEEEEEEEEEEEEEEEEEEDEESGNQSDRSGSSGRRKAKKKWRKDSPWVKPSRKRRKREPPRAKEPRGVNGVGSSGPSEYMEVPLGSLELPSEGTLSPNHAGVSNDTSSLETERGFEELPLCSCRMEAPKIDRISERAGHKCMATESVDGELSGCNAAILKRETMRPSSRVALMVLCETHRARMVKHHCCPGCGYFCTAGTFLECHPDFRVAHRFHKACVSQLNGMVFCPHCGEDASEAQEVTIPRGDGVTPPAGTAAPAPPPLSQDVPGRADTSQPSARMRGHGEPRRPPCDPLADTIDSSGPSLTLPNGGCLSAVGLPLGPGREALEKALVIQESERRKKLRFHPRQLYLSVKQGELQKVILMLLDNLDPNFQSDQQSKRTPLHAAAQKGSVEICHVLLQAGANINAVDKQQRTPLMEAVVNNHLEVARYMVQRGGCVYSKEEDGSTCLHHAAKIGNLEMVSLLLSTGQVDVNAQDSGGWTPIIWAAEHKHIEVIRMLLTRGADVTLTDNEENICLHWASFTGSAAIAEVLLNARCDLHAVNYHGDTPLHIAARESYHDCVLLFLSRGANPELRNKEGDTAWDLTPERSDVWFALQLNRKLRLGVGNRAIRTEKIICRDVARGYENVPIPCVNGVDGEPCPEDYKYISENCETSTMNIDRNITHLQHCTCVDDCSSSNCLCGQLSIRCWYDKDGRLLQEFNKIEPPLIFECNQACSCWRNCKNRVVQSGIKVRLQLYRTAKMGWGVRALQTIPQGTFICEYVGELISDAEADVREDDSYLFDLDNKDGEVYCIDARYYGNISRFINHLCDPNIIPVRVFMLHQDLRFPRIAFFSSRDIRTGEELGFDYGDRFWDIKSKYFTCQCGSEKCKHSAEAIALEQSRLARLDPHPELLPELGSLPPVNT
Kind of data set: Inhibition of G9a in human PC-3 cells assessed as effect on H3k9me3 levels at 0.3 to 3 uM after 72 hrs by Western blot analysis. The class given is cell-based. Particulars: dose 0.3-3 µM. The procedure, abridged:
(§1)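 PC-3 prostate cells incubated with DMSO, 0.3 or 3 μM compound for 72 h. Lysates probed by western blot with antibodies to H3K9me2, H3K4me2, H3K4me3, H3K9me3, H4K20me1, H4K20me3, H3K36me2 and H3K27me3.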
For orientation: A western blot detects proteins with antibodies after separation by electrophoresis.

In data set [2] the target is T1, Histone-lysine N-methyltransferase EHMT2 (Homo sapiens). The data set can be described thus: Inhibition of G9a in human PC-3 cells assessed as effect on H3k36me2 levels at 0.3 to 3 uM after 72 hrs by Western blot analysis. The class given is cell-based. Particulars: dose 0.3-3 µM. The procedure, abridged: as §1
The nature of data set [3]: Cytotoxicity against human PBMC cells assessed as effect on cell viability after 48 hrs by Cell-titerGlo assay. In kind it is toxicity, cell-based. The method in brief:
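PBMCs from two human donors were pooled and grown in AIM-V medium. Cells were treated with compound for 48 h. Viability was read by CellTiter-Glo endpoint.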

Data set [4] can be described thus: Drug level in SCID/beige mouse plasma xenografted with human MV4-11 cells at 30 mg/kg/day via osmotic-mini pump. The note with it: in vivo. The class given is ADME, organism-based. The procedure, abridged:
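Tumor-bearing SCID-beige female mice (6–8 wk) with subcutaneous flank MV4;11 xenografts (5 x 10^6 cells in 50% Matrigel, grown to ~200 mm3). Compound given by osmotic mini-pump at 30 mg/kg/day in 98% PEG-400/2% Tween-80. Separate PK/PD arm sacrificed after 2, 7 and 14 days of treatment; plasma and tissues collected and analyzed for drug levels.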
Background: In xenograft studies the graft and the host belong to different species.

Regarding `COc1cc2c(cc1OCCCN1CCCC1)N=C(N)C21CCC1`, the inhibition entry in data set [1] and in data set [2] was “inactive” each time. In addition, in data set [3], the Activity result was “Non-Toxic”. Also, the Drug uptake result in data set [4] is listed as “Active”.

The record behind these values is ChEMBL document CHEMBL5674869, “The Histone Methyltransferase Inhibitor A-366 Uncovers a Role for G9a/GLP in the Epigenetics of Leukemia” (PLoS One, 2015).
